# The source made the active and inactive calls. The calls are words filed in the database; no cut-off is given here.
# What was measured:
# [1] = Inhibition of amyloid beta (25 to 35) fibril formation at 10 uM by UV-visible spectrometry analysis
# Summary of the method: (§1)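 Aβ(25-35) stock (1 mM) prepared in sterile water at 4 °C by brief vortexing, then sonicated 10 min. Polyphenol stock 1 mg/mL in MeOH. Reaction used 10 mM phosphate buffer, pH 7.2, 100 µM peptide final and polyphenol at 5 or 10 µM final. Fibril formation followed by UV–visible spectrophotometry.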
# [2] = Inhibition of amyloid beta (1 to 40) fibril formation at 5 uM by UV-visible spectrometry analysis
# Summary of the method: (§2)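 Full-length Aβ stock (1 mM) prepared in sterile water at 4 °C by brief vortexing, then sonicated 10 min. Polyphenol stock 1 mg/mL in MeOH. Reaction used 10 mM phosphate buffer, pH 7.2, 50 µM peptide final and polyphenol at 5 or 10 µM final. Fibril formation followed by UV–visible spectrophotometry.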
# [3] = Inhibition of amyloid beta (1 to 40) fibril formation at 10 uM by UV-visible spectrometry analysis; summary of the method: as §2
# [4] = Inhibition of amyloid beta (1 to 42) fibril formation at 10 uM by UV-visible spectrometry analysis; summary of the method: as §2
# [5] = Inhibition of amyloid beta (25 to 35) fibril formation by UV-visible spectrometry analysis; summary of the method: as §1
# [6] = Inhibition of amyloid beta (1 to 42) fibril formation at 5 uM by UV-visible spectrometry analysis; summary of the method: as §2
# PC-12 [7] = assay: Antiamyloidogenic activity in rat PC12 cells assessed as protection against amyloid beta (25 to 35)-induced cell death at 10 uM after 24 hrs by MTT assay; format: functional
# Summary of the method: (§3)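 PC12 cells kept in DMEM-Glutamax with 15% heat-inactivated horse serum, 2.5% FBS and antibiotics at 37 °C, 10% CO2, on poly-D-lysine. Seeded 10,000 cells/well and grown 24 h. Aβ was preincubated with or without compound at 37 °C for 48 h, diluted in medium and added (Aβ final 10 µM). After 24 h, MTT 0.5 mg/ml for 3 h at 37 °C, DMSO solubilisation, A595. Read-out is % of control cells.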
# PC-12 [8] = assay: Antiamyloidogenic activity in rat PC12 cells assessed as protection against amyloid beta (1 to 42)-induced cell death at 10 uM after 24 hrs by MTT assay; format: functional; summary of the method: as §3
# [9] = Binding affinity to amyloid beta (1 to 40) assessed as non-covalent protein-compound complex formation at 10 uM using 35% methanol by electrospray ionization mass spectrometry analysis
# Summary of the method: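 ESI ion-trap MS by direct infusion at 180 µL/h. Aβ(1-40) and compound mixed 1:1 molar (10 µM) in 35% methanol. Spectra recorded over m/z 150–2000 in positive and negative ion modes at normal scan resolution. Non-covalent complex ions identified.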
# PC-12 [10] = assay: Antiamyloidogenic activity in rat PC12 cells assessed as protection against amyloid beta (1 to 40)-induced cell death at 10 uM after 24 hrs by MTT assay; format: functional; summary of the method: as §3
# PC-12 [11] = assay: Cytotoxicity against rat PC12 cells up to 10 uM after 24 hrs by MTT assay; settings: pc-12, 24 h
SMILES,inhibition [1],inhibition [2],inhibition [3],inhibition [4],IC50 [5],inhibition [6],Activity (PC-12 [7]),Activity (PC-12 [8]),Activity [9],Activity (PC-12 [10]),Activity (PC-12 [11])
Oc1ccc(/C=C/c2cc(O)cc(O)c2)cc1,63%,22%,52%,61%,,,,,,,
OC[C@H]1O[C@@H](Oc2cc(/C=C/c3ccc(O)cc3)c3c(c2)O[C@H](c2ccc(O)cc2)[C@H]3c2cc(O)cc(O)c2)[C@H](O)[C@@H](O)[C@@H]1O,93%,59%,97%,89%,< 1000 nM,70%,80%,87%,Active,79%,Non-toxic
O=C(O)/C=C/c1ccc(O)cc1,,,,,,,,,inactive,,

# Source: ChEMBL document CHEMBL1777791, “Protective effect of ε-viniferin on β-amyloid peptide aggregation investigated by electrospray ionization mass spectrometry” (Bioorg Med Chem, 2011)
